In ChEMBL document CHEMBL1154183, “Structure-based optimization of potent and selective inhibitors of the tyrosine kinase erythropoietin producing human hepatocellular carcinoma receptor B4 (EphB4)” (J Med Chem, 2009) one finds Activity and IC50 data, which are given here for 2 molecules.

SMILES strings stand for the structures.

Experiment [1] concerns eIF-2-alpha kinase GCN2 (Homo sapiens), Q9P2K8 [S808G]. Kind of experiment: Binding affinity to GCN2 kinase domain 2 S808G mutant assessed as percentage of kinase remaining bound to the bead at 1 uM by T7 phage display based binding assay. An outline of the steps: (§1)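 Competition binding assay run by a contract lab. Each kinase was expressed as a fusion to T7 phage, full-length for small kinases and catalytic domain for large ones. Phage were mixed with an immobilized known kinase inhibitor on streptavidin magnetic beads and with test compound at a single 1 μM. Kinase/phage still bound to the beads was quantified by qPCR and expressed as % of DMSO control.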

The target in experiment [2] is Mitogen-activated protein kinase 15 (Homo sapiens) (UniProt Q8TD08). Kind of experiment: Inhibition of ERK8 assessed as remaining enzyme activity at 1 uM relative to DMSO. An outline of the steps:
(§2)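 Dundee kinase panel, radiometric: [γ-33P]ATP (800 cpm/pmol) at 5, 20 or 50 μM, at or below each kinase's ATP Km; 10 mM magnesium acetate; robotic, room temperature, 30 min. Reactions started with MgATP, stopped with orthophosphoric acid, spotted onto P81 filters. Inhibitor tested at a single concentration; mean % activity of duplicates relative to DMSO control.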

Experiment [3] addresses Inhibitor of nuclear factor kappa-B kinase subunit epsilon (Homo sapiens) (UniProt Q14164). Kind of experiment: Inhibition of IKKepsilon assessed as remaining enzyme activity at 1 uM relative to DMSO. An outline of the steps: as §2
Experiment [4] addresses Serine/threonine-protein kinase Chk2 (Homo sapiens) (UniProt O96017). Nature of the experiment: Inhibition of CHK2 assessed as remaining enzyme activity at 1 uM relative to DMSO. An outline of the steps:
as §2

Experiment [5] addresses Serine/threonine-protein kinase 32C (Homo sapiens) (UniProt Q86UX6). Nature of the experiment: Binding affinity to YANK3 assessed as percentage of kinase remaining bound to the bead at 1 uM by T7 phage display based binding assay. In a few lines:
as §1

Experiment [6] concerns the target Tyrosine-protein kinase ABL2 (Homo sapiens) (UniProt P42684). Kind of experiment: Binding affinity to ABL2 assessed as percentage of kinase remaining bound to the bead at 1 uM by T7 phage display based binding assay. An outline of the steps:
as §1

Experiment [7] has as its target Tyrosine-protein kinase ABL1 (Homo sapiens) (UniProt P00519). Kind of experiment: Binding affinity to phosphorylated ABL1 assessed as percentage of kinase remaining bound to the bead at 1 uM by T7 phage display based binding assay. An outline of the steps:
as §1

Experiment [8] has as its target Vascular endothelial growth factor receptor 2 (Homo sapiens) (UniProt P35968). Kind of experiment: Binding affinity to VEGFR2 assessed as percentage of kinase remaining bound to the bead at 1 uM by T7 phage display based binding assay. An outline of the steps: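 Kinases expressed as T7 phage fusions (full-length for small kinases, catalytic domain for large). Phage mixed with an immobilized known kinase inhibitor on streptavidin magnetic beads plus test compound at a single 1 μM concentration. Ligand displacement from the ATP site was read by quantitative PCR as % kinase/phage still bead-bound versus DMSO control. Human kinases.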

Experiment [9] deals with Ephrin type-B receptor 3 (Homo sapiens, UniProt P54753). Nature of the experiment: Inhibition of EphB3 by [gamma33-P]ATP based assay. In a few lines:
(§3)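 Radiometric [γ-33P]ATP kinase assay against Eph kinases, following a protocol similar to the Mg-acetate/MgATP filter-binding method.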

Experiment [10] deals with Cyclin-dependent kinase 2 (Homo sapiens) (UniProt P24941). Kind of experiment: Inhibition of CDK2 assessed as remaining enzyme activity at 1 uM relative to DMSO. An outline of the steps: as §2
Experiment [11] has as its target Serine/threonine-protein kinase 3 (Homo sapiens) (UniProt Q13188). Kind of experiment: Inhibition of MST2 assessed as remaining enzyme activity at 1 uM relative to DMSO. In a few lines: (§4)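 Radiometric kinase assay run robotically at room temperature for 30 min. Contained 10 mM magnesium acetate and [γ-33P]ATP (800 cpm/pmol) at 5, 20 or 50 μM, chosen per kinase to be at or below its ATP Km. Reactions were started with MgATP, stopped with orthophosphoric acid and spotted onto P81 filters. Result is mean % activity of duplicates at one inhibitor concentration versus DMSO control.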

In experiment [12] the target is Fibroblast growth factor receptor 2 (Homo sapiens) (UniProt P21802). Kind of experiment: Binding affinity to FGFR2 assessed as percentage of kinase remaining bound to the bead at 1 uM by T7 phage display based binding assay. An outline of the steps:
as §1

In experiment [13] the target is Tyrosine-protein kinase CSK (Homo sapiens) (UniProt P41240). Kind of experiment: Inhibition of CSK assessed as remaining enzyme activity at 1 uM relative to DMSO. In a few lines: as §2
The target of experiment [14] is Ephrin type-A receptor 3 (Homo sapiens, UniProt P29320). Nature of the experiment: Inhibition of EphA3 by [gamma33-P]ATP based assay. An outline of the steps: as §3
The target of experiment [15] is Ephrin type-A receptor 4 (Homo sapiens, UniProt P54764). Kind of experiment: Inhibition of EphA4 by [gamma33-P]ATP based assay. In a few lines:
as §3

The target in experiment [16] is Dual specificity tyrosine-phosphorylation-regulated kinase 1A (Homo sapiens) (UniProt Q13627). Nature of the experiment: Inhibition of DYRK1A assessed as remaining enzyme activity at 1 uM relative to DMSO.
Experiment [17] addresses Serine/threonine-protein kinase Sgk1 (Homo sapiens) (UniProt O00141). Kind of experiment: Inhibition of SGK1 assessed as remaining enzyme activity at 1 uM relative to DMSO.
Experiment [18] deals with Mitogen-activated protein kinase 14 (Homo sapiens) (UniProt Q16539). Nature of the experiment: Inhibition of p38alpha assessed as remaining enzyme activity at 1 uM relative to DMSO.
Experiment [19] concerns the target Dual specificity tyrosine-phosphorylation-regulated kinase 3 (Homo sapiens) (UniProt O43781). Nature of the experiment: Inhibition of DYRK3 assessed as remaining enzyme activity at 3 uM relative to DMSO. An outline of the steps:
as §2

For experiment [20], the target named is Tyrosine-protein kinase Yes (Homo sapiens) (UniProt P07947). Nature of the experiment: Inhibition of YES1 assessed as remaining enzyme activity at 3 uM relative to DMSO.
In experiment [21] the target is Mitogen-activated protein kinase 14 (Homo sapiens) (UniProt Q16539). Nature of the experiment: Inhibition of p38alpha assessed as remaining enzyme activity at 3 uM relative to DMSO.
The target of experiment [22] is NUAK family SNF1-like kinase 1 (Homo sapiens) (UniProt O60285). Kind of experiment: Inhibition of NUAK1 assessed as remaining enzyme activity at 3 uM relative to DMSO. In a few lines:
as §4

The target of experiment [23] is Ribosomal protein S6 kinase alpha-3 (Homo sapiens) (UniProt P51812). Nature of the experiment: Inhibition of RSK2 assessed as remaining enzyme activity at 3 uM relative to DMSO.
In experiment [24] the target is MAP kinase-interacting serine/threonine-protein kinase 2 (Homo sapiens) (UniProt Q9HBH9). Nature of the experiment: Inhibition of MNK2 assessed as remaining enzyme activity at 3 uM relative to DMSO. In a few lines:
as §4

Experiment [25] addresses MAP/microtubule affinity-regulating kinase 3 (Homo sapiens) (UniProt P27448). Nature of the experiment: Inhibition of MARK3 assessed as remaining enzyme activity at 3 uM relative to DMSO. In a few lines:
as §4

Experiment [26] addresses Serine/threonine-protein kinase TBK1 (Homo sapiens) (UniProt Q9UHD2). Kind of experiment: Inhibition of TBK1 assessed as remaining enzyme activity at 3 uM relative to DMSO.
Experiment [27] deals with Serine/threonine-protein kinase 3 (Homo sapiens) (UniProt Q13188). Nature of the experiment: Inhibition of MST2 assessed as remaining enzyme activity at 3 uM relative to DMSO. An outline of the steps:
as §4

Experiment [28] concerns the target Maternal embryonic leucine zipper kinase (Homo sapiens) (UniProt Q14680). Kind of experiment: Inhibition of MELK assessed as remaining enzyme activity at 3 uM relative to DMSO. An outline of the steps: as §4
For experiment [29], the target named is Insulin receptor (Homo sapiens) (UniProt P06213). Kind of experiment: Inhibition of histidine-tagged IR assessed as remaining enzyme activity at 3 uM relative to DMSO.

Sequence of Serine/threonine-protein kinase 3 (Homo sapiens) (Q13188 whole entry): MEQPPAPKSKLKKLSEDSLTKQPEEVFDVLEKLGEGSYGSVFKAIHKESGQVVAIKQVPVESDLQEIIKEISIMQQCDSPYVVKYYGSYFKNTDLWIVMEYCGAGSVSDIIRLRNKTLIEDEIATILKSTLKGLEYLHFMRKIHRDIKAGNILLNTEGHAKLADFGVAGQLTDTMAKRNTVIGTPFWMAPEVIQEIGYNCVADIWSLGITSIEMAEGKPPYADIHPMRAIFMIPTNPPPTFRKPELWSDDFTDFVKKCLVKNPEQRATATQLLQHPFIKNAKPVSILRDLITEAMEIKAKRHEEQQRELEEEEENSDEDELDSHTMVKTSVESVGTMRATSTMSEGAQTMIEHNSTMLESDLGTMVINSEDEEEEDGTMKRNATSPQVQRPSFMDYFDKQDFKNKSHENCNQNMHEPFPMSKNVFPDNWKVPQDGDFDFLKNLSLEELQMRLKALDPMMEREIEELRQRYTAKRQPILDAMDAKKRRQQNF
Sequence of Mitogen-activated protein kinase 14 (Homo sapiens) (Q16539 whole entry): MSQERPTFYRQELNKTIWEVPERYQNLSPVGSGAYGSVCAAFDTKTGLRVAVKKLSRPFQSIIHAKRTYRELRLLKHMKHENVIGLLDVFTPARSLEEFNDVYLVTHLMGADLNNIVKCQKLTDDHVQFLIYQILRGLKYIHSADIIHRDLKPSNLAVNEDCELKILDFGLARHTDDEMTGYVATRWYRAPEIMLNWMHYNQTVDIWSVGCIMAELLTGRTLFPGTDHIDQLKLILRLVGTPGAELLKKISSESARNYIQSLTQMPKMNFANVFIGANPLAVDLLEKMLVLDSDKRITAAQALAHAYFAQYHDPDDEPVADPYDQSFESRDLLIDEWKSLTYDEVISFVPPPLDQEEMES
Sequence of Tyrosine-protein kinase ABL2 (Homo sapiens) (P42684 whole entry): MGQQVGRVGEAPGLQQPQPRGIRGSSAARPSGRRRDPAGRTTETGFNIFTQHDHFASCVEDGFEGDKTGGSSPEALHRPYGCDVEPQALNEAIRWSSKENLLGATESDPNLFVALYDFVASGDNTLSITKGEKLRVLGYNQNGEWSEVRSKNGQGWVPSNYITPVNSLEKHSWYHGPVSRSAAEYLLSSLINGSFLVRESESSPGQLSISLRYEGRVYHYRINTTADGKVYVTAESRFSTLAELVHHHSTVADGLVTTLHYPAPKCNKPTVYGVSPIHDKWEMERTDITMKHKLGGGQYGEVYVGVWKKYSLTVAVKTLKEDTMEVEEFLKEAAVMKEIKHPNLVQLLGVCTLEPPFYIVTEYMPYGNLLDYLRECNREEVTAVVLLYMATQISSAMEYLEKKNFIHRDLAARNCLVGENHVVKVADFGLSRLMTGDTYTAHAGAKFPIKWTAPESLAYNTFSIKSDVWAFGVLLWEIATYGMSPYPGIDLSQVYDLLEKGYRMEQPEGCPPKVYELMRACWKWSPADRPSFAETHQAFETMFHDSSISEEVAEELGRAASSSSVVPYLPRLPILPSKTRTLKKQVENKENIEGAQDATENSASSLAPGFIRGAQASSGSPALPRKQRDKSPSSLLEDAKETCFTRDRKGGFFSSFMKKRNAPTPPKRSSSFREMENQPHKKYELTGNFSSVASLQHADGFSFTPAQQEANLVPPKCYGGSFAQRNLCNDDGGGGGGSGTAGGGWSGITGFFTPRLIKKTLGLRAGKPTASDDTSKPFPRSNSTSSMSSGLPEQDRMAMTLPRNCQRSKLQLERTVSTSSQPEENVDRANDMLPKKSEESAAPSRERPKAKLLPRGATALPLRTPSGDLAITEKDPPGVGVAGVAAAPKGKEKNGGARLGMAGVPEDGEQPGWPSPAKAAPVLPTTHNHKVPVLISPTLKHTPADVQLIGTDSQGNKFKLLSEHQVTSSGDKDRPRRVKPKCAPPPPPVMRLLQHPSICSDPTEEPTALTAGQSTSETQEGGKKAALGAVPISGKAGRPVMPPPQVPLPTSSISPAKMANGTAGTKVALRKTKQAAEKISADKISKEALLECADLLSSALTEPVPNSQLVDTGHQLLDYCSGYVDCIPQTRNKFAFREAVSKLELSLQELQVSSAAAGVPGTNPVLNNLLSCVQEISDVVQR
Sequence of Serine/threonine-protein kinase 32C (Homo sapiens) (Q86UX6 whole entry): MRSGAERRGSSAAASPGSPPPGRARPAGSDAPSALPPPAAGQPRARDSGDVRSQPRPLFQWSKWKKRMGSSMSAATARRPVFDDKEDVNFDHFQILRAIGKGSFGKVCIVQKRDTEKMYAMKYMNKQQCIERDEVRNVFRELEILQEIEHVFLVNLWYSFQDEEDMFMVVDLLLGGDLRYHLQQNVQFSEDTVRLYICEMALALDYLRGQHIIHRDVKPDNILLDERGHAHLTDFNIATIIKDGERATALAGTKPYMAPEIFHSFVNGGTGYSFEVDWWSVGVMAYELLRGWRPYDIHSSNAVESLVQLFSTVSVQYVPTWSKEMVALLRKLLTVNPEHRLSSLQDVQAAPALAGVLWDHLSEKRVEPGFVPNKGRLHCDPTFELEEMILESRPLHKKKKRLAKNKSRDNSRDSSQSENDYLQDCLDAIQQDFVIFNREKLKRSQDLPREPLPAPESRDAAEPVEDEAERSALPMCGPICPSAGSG
Sequence of Inhibitor of nuclear factor kappa-B kinase subunit epsilon (Homo sapiens) (Q14164 whole entry): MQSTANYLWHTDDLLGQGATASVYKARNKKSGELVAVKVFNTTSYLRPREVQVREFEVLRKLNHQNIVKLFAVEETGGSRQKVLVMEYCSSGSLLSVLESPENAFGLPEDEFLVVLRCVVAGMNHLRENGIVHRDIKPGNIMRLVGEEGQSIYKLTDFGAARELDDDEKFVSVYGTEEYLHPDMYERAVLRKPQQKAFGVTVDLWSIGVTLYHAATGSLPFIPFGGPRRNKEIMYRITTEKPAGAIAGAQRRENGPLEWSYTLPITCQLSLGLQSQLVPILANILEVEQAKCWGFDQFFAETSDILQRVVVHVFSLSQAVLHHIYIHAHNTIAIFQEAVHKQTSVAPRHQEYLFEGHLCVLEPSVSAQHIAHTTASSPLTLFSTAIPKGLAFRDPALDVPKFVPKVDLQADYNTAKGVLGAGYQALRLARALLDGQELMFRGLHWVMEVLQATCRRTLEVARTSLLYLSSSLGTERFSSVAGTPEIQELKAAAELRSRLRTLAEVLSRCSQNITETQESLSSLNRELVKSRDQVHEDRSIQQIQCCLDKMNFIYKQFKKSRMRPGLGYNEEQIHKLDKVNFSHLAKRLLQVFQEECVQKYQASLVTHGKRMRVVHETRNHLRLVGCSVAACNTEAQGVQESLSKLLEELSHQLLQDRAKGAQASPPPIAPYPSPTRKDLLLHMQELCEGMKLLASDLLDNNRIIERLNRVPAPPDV
Sequence of eIF-2-alpha kinase GCN2 (Homo sapiens), Q9P2K8 [S808G] (Q9P2K8 whole entry S808G, the tested form may be a part): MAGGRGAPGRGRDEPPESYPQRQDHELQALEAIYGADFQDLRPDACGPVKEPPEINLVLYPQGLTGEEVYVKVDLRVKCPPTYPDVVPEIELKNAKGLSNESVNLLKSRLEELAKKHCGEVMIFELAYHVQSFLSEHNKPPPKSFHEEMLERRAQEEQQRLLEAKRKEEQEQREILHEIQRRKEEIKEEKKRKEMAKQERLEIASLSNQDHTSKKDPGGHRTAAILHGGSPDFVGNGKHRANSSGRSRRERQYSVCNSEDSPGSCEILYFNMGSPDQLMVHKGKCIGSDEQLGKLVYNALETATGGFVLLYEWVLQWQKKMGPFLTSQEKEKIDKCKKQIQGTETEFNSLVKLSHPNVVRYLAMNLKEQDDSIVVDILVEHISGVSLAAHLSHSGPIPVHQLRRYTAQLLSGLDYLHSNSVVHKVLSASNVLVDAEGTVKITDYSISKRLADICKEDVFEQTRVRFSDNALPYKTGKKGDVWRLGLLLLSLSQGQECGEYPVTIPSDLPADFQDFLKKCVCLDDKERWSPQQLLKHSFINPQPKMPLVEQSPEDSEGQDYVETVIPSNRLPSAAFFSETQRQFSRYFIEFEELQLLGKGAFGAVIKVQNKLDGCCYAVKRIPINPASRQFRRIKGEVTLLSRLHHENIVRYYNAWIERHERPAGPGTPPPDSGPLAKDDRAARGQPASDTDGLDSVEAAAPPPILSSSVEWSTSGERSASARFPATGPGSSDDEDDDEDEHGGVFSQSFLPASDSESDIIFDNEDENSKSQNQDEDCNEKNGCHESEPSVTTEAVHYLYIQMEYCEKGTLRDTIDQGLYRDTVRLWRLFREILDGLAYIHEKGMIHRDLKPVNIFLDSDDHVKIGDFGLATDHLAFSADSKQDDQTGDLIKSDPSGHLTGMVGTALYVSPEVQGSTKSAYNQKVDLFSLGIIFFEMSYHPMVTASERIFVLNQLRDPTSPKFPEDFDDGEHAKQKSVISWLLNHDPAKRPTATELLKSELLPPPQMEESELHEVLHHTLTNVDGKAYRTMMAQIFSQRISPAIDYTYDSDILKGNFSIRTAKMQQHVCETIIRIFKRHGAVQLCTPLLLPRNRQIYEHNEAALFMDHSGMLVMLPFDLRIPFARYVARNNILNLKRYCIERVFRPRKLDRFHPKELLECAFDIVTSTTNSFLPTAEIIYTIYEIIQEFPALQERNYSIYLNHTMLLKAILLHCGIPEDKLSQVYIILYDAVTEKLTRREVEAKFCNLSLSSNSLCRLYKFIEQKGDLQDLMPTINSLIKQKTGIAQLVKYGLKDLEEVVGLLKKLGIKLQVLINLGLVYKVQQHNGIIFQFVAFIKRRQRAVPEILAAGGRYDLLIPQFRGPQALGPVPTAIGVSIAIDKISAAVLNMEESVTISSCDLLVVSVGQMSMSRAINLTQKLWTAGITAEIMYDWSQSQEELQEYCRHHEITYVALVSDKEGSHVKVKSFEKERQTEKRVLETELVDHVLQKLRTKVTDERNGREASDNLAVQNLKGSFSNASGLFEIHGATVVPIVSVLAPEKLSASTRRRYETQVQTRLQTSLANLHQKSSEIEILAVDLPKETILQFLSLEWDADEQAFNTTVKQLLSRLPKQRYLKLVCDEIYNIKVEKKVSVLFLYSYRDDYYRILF

The IC50 is the concentration that inhibits the measured activity by half. A higher IC50 goes with weaker potency in that assay. Take `COc1ccccc1-n1c(-c2cc(O)ccc2C)cn2c3c(=O)[nH]c(=O)n(C)c3nc12`: the Activity in experiment [1] turned out to be 100%; in experiment [2], 97%; in experiment [3] it was 85%; in experiment [4] it was 90%; in [5], 100%; in [6], 0.75%. Also, the Activity in experiment [7] was found to be 0.15%; in [8], 96%; in experiment [10], 90%; in experiment [11], 111%; in [12], 94%; in experiment [13], 31%. Moreover, the Activity in experiment [16] amounted to 99%; in [17], 78%; in [18], 97%. For the same molecule, the concentration for half-maximal inhibition (IC50) is 15 nM in [9], 40 nM in experiment [14] and 3.3 nM in experiment [15].
Consider `COc1ccccc1-n1c(-c2ccccc2C)cn2c3c(=O)[nH]c(=O)n(C)c3nc12`, for which the Activity in experiment [19] is 103%; in [20], 6%; in [21], 87%; in experiment [22], 140%; in [23], 105%; in experiment [24], 85%. The Activity in [25] worked out at 111%; in [26], 79%; in experiment [27], 95%; in [28], 89%; in [29] it was 103%.
